The values below come from ChEMBL document CHEMBL1131235, “(R)-(+)-2-[[[3-(Morpholinomethyl)-2H-chromen-8-yl]oxy]methyl] morpholine methanesulfonate: a new selective rat 5-hydroxytryptamine1B receptor antagonist” (J Med Chem, 1998).

As usually defined, the Ki is the dissociation constant of the complex between target and ligand, obtained from inhibition or displacement. Higher therefore signals lower affinity.

Molecules are shown by their SMILES.

Assay [1] has as its target T1, Adrenergic receptor alpha-1 (Rattus norvegicus, UniProt P15823+P23944+P43140).
T1 sequence (P15823 whole entry): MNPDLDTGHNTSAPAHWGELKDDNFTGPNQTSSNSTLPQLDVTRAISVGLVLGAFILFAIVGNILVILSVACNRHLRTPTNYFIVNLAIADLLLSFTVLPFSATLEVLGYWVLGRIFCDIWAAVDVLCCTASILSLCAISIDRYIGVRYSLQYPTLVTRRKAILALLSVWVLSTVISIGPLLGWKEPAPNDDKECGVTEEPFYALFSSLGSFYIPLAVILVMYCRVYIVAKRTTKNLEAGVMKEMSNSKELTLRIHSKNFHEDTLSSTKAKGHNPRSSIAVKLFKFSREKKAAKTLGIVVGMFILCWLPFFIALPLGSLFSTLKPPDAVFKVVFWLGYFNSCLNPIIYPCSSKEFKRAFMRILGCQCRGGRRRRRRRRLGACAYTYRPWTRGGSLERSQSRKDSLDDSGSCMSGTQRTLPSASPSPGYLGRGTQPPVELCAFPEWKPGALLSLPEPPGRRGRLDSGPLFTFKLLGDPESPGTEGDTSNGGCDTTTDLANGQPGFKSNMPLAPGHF
T1 sequence (P23944 whole entry): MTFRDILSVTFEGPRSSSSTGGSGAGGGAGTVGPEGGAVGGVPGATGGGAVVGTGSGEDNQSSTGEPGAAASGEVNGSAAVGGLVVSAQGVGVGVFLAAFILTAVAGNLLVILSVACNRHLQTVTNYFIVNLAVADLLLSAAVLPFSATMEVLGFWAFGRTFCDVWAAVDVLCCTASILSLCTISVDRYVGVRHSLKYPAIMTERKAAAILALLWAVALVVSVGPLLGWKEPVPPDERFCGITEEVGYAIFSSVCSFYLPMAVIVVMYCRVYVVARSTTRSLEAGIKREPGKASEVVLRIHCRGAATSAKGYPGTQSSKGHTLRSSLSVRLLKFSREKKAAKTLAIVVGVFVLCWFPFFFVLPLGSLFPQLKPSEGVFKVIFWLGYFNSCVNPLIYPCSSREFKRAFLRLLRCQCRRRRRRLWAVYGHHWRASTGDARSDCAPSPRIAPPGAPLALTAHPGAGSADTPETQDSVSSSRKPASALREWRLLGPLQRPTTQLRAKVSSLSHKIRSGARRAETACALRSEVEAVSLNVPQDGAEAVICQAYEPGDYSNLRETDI
T1 sequence (P43140 whole entry): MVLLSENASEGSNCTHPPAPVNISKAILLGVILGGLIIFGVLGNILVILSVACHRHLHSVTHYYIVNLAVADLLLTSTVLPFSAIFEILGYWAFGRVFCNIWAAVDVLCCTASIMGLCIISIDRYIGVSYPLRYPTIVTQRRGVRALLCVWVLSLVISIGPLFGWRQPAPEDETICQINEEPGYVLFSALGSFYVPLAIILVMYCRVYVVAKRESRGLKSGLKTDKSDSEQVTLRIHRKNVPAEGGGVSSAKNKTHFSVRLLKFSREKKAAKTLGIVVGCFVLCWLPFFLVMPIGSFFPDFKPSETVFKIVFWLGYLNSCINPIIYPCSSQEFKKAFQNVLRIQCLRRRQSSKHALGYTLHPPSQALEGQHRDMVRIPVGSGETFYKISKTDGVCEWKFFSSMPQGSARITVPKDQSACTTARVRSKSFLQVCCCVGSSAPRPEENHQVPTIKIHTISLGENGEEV
Put plainly: Binding affinity against Alpha-1 adrenergic receptor in rat cortex using [3H]prazosin as the radioligand. The class given is tissue-based, Brain. The method in brief:
(§1)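 Binding by the Jackson et al. method. 5-HT1A used [3H]OH-DPAT on rat hippocampus. α1 used [3H]prazosin, α2 [3H]RX821002 and β [3H]dihydroalprenolol, all on rat cortex. D1 used [3H]SCH-23390 on rat striatum. D2 used [3H]raclopride on LtkhD2A cell membranes.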

Assay [2] has as its target 5-HT1B & 5-HT1D (Bos taurus). Put plainly: Binding affinity against 5-hydroxytryptamine 1B receptor - 5-hydroxytryptamine 1D receptor using [3H]5-HT as the radioligand.
The target in assay [3] is T2, 5-hydroxytryptamine receptor 1A (Rattus norvegicus, UniProt P19327).
T2 sequence (P19327 whole entry): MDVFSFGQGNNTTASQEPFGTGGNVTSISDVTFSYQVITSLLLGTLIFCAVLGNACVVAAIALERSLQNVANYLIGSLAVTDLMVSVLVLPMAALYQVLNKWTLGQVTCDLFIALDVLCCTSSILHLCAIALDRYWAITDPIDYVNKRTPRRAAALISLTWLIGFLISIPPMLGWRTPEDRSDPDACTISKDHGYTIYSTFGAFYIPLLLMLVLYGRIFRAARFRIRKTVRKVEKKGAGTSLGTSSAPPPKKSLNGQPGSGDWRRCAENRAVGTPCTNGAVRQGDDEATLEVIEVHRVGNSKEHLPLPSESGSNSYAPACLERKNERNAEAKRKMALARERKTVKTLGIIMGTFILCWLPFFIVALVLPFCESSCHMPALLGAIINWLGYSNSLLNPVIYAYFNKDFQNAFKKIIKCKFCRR
Put plainly: Binding affinity against 5-hydroxytryptamine 1A receptor from rat hippocampus using [3H]8-OH-DPAT as the radioligand. The class given is tissue-based. The method in brief:
as §1

For assay [4], the species on record is Rattus norvegicus. Put plainly: Effect on 5-HIAA/5-HT turnover in Hippocampus of rat brain, expressed as percent of control. Format: functional. The method in brief: (§2)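 Rats received compound 20 mg/kg sc or saline 30 min before NSD 1015 (3-hydroxybenzylhydrazine dihydrochloride), 100 mg/kg sc. They were killed 30 min later. Hypothalamus, hippocampus, frontal cortex and striatum were dissected, frozen on dry ice and stored at -70 °C. 5-HTP, 5-HT and 5-HIAA were measured by HPLC and expressed as % of saline control.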

For assay [5], the species on record is Rattus norvegicus. Put plainly: Effect on 5-HIAA/5-HT turnover in Hyphalamus of rat brain, expressed as percent of control. Format: functional. Put shortly:
as §2

The species named for assay [6] is Rattus norvegicus. The assay is described as follows: Percent control of the stimulation ratio S2 (second stimulation)/S1(first stimulation) at a concentration of 1000 nM. (p<0.05). The class given is functional.
For assay [7], the species on record is Rattus norvegicus. The assay is described as follows: Effect on 5-HTP turnover in Striatum of rat brain, expressed as percent of control. The class given is functional. The method in brief: as §2
The species entered for assay [8] is Rattus norvegicus. Put plainly: Effect on 5-HIAA/5-HT turnover in Striatum of rat brain, expressed as percent of control. Format: functional. The method in brief:
as §2

The species named for assay [9] is Rattus norvegicus. The assay is described as follows: Effect on 5-HTP turnover in hypothalamus of rat brain, expressed as percent of control. Format: functional. The method in brief:
as §2

Assay [10] addresses 5-hydroxytryptamine receptor 7 (Rattus norvegicus, UniProt P32305). The assay is described as follows: Binding affinity against 5-hydroxytryptamine 7 receptor using from CHO cell membranes [3H]5-HT as the radioligand. Put shortly: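 Binding by the Johansson et al. method. 5-HT2A used [3H]ketanserin and 5-HT2C used [3H]mesulergine, both on rat cortex. 5-HT6 and 5-HT7 used [3H]-5-HT on CHO cell membranes expressing the rat receptors.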

Sequence of 5-hydroxytryptamine receptor 7 (P32305 whole entry): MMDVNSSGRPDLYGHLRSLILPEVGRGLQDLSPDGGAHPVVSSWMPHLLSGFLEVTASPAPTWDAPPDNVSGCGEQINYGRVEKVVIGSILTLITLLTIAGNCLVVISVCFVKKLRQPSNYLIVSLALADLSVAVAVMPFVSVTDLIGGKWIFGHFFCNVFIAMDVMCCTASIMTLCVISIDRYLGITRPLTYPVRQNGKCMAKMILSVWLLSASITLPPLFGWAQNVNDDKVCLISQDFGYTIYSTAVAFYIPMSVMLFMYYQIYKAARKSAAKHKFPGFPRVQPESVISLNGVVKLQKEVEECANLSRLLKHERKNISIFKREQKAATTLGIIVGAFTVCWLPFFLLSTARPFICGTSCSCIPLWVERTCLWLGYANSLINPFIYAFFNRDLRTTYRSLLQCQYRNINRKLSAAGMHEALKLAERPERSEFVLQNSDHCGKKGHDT

As to `C1=C(CN2CCOCC2)COc2c1cccc2OC[C@@H]1CNCCO1.Cl`, the Ki in assay [1], in assay [2] and in assay [3] was greater than 10 µM each time.

For the compound `C1=C(CN2CCOCC2)COc2c1cccc2OC[C@H]1CNCCO1.CS(=O)(=O)O`, the Activity in the assay listed under Rattus norvegicus [4] was found to be 142%; in the assay filed under Rattus norvegicus [5] it was 166%; in the assay listed under Rattus norvegicus [7] it was 142%; in the assay listed under Rattus norvegicus [8], 145%; in the assay listed under Rattus norvegicus [9], 140%. The Ki in [1] was greater than 10 µM; in [2] it was 0.63 µM; in [10] it was greater than 3 µM; in [3], greater than 10 µM. In addition, the Control in the assay listed under Rattus norvegicus [6] was determined as 153%.
